Measured values as given in ChEMBL document CHEMBL3875165, “Novel broad-spectrum and long-acting parenteral cephalosporins having an acyl cyanamide moiety at the C-3 terminal: Synthesis and structure-activity relationships” (Eur J Med Chem, 2016).
Values after ≈ are worked out from the molar mass of the structure shown.

How the values were obtained:
[1] = AUC (0 to infinity) in monkey at 20 mg/kg, iv administered as bolus dose by HPLC method; format: ADME, organism-based, Macaca mulatta; set-up: dose 20 mg/kg, time infinity, route intravenous; details: rhesus monkey, in vivo
Procedure, shortened: (§1)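 Three monkeys per group received a single iv bolus of 20 mg/kg (1 mL/kg). Plasma levels were measured by HPLC. AUC0-∞, CLtot and T1/2 came from a 2-compartment fit.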

[2] = Half life in monkey at 20 mg/kg, iv administered as bolus dose by HPLC method; format: ADME, organism-based, Macaca mulatta; details: rhesus monkey, in vivo; procedure, shortened: as §1
[3] = Total clearance in monkey at 20 mg/kg, iv administered as bolus dose by HPLC method; format: ADME, organism-based, Macaca mulatta; details: rhesus monkey, in vivo; procedure, shortened: as §1
[4] = Protein binding in ICR mouse plasma after 30 mins by ultra-filtration method; format: ADME, cell-free; details: read-out: PPB (converted)
Procedure, shortened: (§2)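 Mouse or monkey plasma was adjusted to pH 7 with CO2 and spiked with compound to a final 10 µg/ml. It was incubated 30 min at 37 °C, then ultrafiltered by centrifugation at 3200 rpm for 30 min at 25 °C. Free drug in the filtrate was measured by bioassay to give the bound fraction.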

[5] = Protein binding in cynomolgus monkey plasma after 30 mins by ultra-filtration method; format: ADME, cell-free, Macaca fascicularis; details: read-out: PPB (converted); procedure, shortened: as §2
Staphylococcus aureus = assay: Antibacterial activity against Staphylococcus aureus SMITH after 20 hrs by agar dilution method; format: functional
Procedure, shortened: (§3)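 Agar dilution MIC on Sensitivity Disk Agar-N with 2-fold serial drug dilutions. Overnight Mueller Hinton broth cultures were diluted to about 10^6 CFU/mL, and 1 µL spots were applied. Plates were incubated 20 h at 37 °C before scoring.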

Streptococcus pneumoniae [6] = assay: Antibacterial activity against penicillin-resistant Streptococcus pneumoniae SR16675 after 20 hrs by agar dilution method; format: functional; details: SR16675, 20 h
Procedure, shortened: (§4)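 Agar dilution on Sensitivity Disk Agar-N. Overnight Mueller Hinton broth cultures were diluted to about 10^6 CFU/mL, and 1 µL spots were placed on agar plates holding 2-fold serial dilutions of antibiotic. Plates were incubated 20 h at 37 °C and then MICs were scored.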

Streptococcus pneumoniae [7] = assay: Antibacterial activity against penicillin-resistant Streptococcus pneumoniae SR16750 after 20 hrs by agar dilution method; format: functional; details: SR16750, 20 h; procedure, shortened: as §4
Haemophilus influenzae [8] = assay: Antibacterial activity against beta-lactamase non-producing penicillin-resistant Haemophilus influenzae SR11435 after 20 hrs by agar dilution method; format: functional; details: SR11435, 20 h; procedure, shortened: as §4
Haemophilus influenzae [9] = assay: Antibacterial activity against beta-lactamase non-producing penicillin-resistant Haemophilus influenzae SR24106 after 20 hrs by agar dilution method; format: functional; details: SR24106, 20 h; procedure, shortened: as §4
Moraxella catarrhalis = assay: Antibacterial activity against Moraxella catarrhalis SR24290 after 20 hrs by agar dilution method; format: functional; details: SR24290, 20 h; procedure, shortened: as §3
Escherichia coli = assay: Antibacterial activity against Escherichia coli NIHJ JC-2 after 20 hrs by agar dilution method; format: functional; details: NIHJ JC-2, 20 h; procedure, shortened: as §3
[10] = Half life in mouse at 20 mg/kg, iv administered as bolus dose by band-culture bioassay; details: in vivo
[11] = Total clearance in mouse at 20 mg/kg, iv administered as bolus dose by band-culture bioassay; details: in vivo
[12] = AUC (0 to infinity) in mouse at 20 mg/kg, iv administered as bolus dose by band-culture bioassay; details: in vivo
Streptococcus pneumoniae [13] = assay: Antibacterial activity against penicillin-susceptible Streptococcus pneumoniae SR16605 infected in sc dosed mouse assessed as protection against bacterial infection by measuring increase in mouse survival administered 1 and 5 hrs post infection measured after 7 days; format: functional
Procedure, shortened: (§5)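 Mouse septicemia model in six-week-old male Jcl:ICR mice (19 to 25 g). Mice were infected intraperitoneally with 0.5 mL of S. pneumoniae suspension in hog mucin. Compound was given subcutaneously 1 and 5 h after infection. Mortality was recorded over 7 days, and ED50 with 90% confidence limits was derived by the logit method.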

Streptococcus pneumoniae [14] = assay: Antibacterial activity against penicillin-resistant Streptococcus pneumoniae SR16754 infected in sc dosed mouse assessed as protection against bacterial infection by measuring increase in mouse survival administered 1 and 5 hrs post infection measured after 7 days; format: functional; procedure, shortened: as §5
Streptococcus pneumoniae [15] = assay: Antibacterial activity against penicillin-susceptible Streptococcus pneumoniae SR16605 after 20 hrs by agar dilution method; format: functional; details: SR16605, 20 h; procedure, shortened: as §4
Streptococcus pneumoniae [16] = assay: Antibacterial activity against penicillin-resistant Streptococcus pneumoniae SR16754 after 20 hrs by agar dilution method; format: functional; details: SR16754, 20 h; procedure, shortened: as §4

Row | SMILES | AUC [1] [µg·h/mL] | half-life [2] [min] | clearance [3] [mL/min/kg] | fraction unbound at 0.5 h [4] | fraction unbound at 0.5 h [5] | MIC (Staphylococcus aureus) [µg/mL] | MIC (Streptococcus pneumoniae [6]) [µg/mL] | MIC (Streptococcus pneumoniae [7]) [µg/mL] | MIC (Haemophilus influenzae [8]) [µg/mL] | MIC (Haemophilus influenzae [9]) [µg/mL] | MIC (Moraxella catarrhalis) [µg/mL] | MIC (Escherichia coli) [µg/mL] | half-life [10] [min] | clearance [11] [mL/min/kg] | AUC(0-inf) [12] [ng·h/mL] | ED50 (Streptococcus pneumoniae [13]) [mg/kg] | ED50 (Streptococcus pneumoniae [14]) [mg/kg] | MIC (Streptococcus pneumoniae [15]) [µg/mL] | MIC (Streptococcus pneumoniae [16]) [µg/mL]
1 | CCO/N=C(\C(=O)N[C@@H]1C(=O)N2C(C(=O)[O-])=C(/C=C/C[n+]3cccc4cc(/C([O-])=N/C#N)[nH]c43)CS[C@H]12)c1csc(N)n1.[Na+] | 29.2 | 261 | 0.57 | 0.67 | 0.06 | 0.5 | 0.25 | 0.5 | 0.063 | 0.25 | 0.5 | 0.125 | 38.4 | 15 | 22200 |  |  |  | 
2 | CCO/N=C(\C(=O)N[C@@H]1C(=O)N2C(C(=O)[O-])=C(/C=C/C[n+]3cccc4[nH]c(/C([O-])=N/C#N)cc43)CS[C@H]12)c1csc(N)n1.[Na+] | 9.8 | 122 | 1.74 | 0.64 | 0.4 | 0.5 | 0.25 | 0.5 | 0.031 | 0.125 | 1 | 0.125 | 43.8 | 14.1 | 23600 |  |  |  | 
3 | CCO/N=C(\C(=O)N[C@@H]1C(=O)N2C(C(=O)[O-])=C(/C=C/C[n+]3cccc4cc(/C([O-])=N/C#N)ccc43)CS[C@H]12)c1csc(N)n1.[Na+] | 8.2 | 104 | 2.08 | 0.9 | 0.63 | 0.25 | 0.25 | 0.5 | 0.031 | 0.125 | 0.5 | 0.125 | 57 | 25.7 | 12900 |  |  |  | 
4 | CCO/N=C(\C(=O)N[C@@H]1C(=O)N2C(C(=O)[O-])=C(/C=C/C[n+]3ccc(-c4csc(/C([O-])=N/C#N)c4)cc3)CS[C@H]12)c1csc(N)n1.[Na+] | 25.9 | 280 | 0.66 | 0.63 | 0.36 | 0.25 | 0.125 | 0.25 | 0.063 | 0.125 | 2 | 0.125 | 45 | 11 | 30400 |  |  |  | 
5 | CO/N=C(\C(=O)N[C@@H]1C(=O)N2C(C(=O)O)=C(CSc3nc(=O)c(=O)[nH]n3C)CS[C@H]12)c1csc(N)n1 [CEFTRIAXONE] | 21.9 | 117 | 0.77 | 0.06 | 0.05 | 2 (≈ 3.61 µM) | 1 (≈ 1.8 µM) | 2 (≈ 3.61 µM) | 0.125 (≈ 0.225 µM) | 0.25 (≈ 0.451 µM) | 1 (≈ 1.8 µM) | 0.125 (≈ 0.225 µM) | 38.4 | 5.49 | 60800 | 0.11 | 5.65 | 0.016 (≈ 0.0289 µM) | 1 (≈ 1.8 µM)
6 | CCO/N=C(\C(=O)N[C@@H]1C(=O)N2C(C(=O)[O-])=C(/C=C/C[n+]3ccc(-n4ccc(/C([O-])=N/C#N)n4)cc3)CS[C@H]12)c1csc(N)n1.[Na+] | 32.1 | 168 | 0.54 | 0.86 | 0.14 | 0.5 | 0.25 | 0.5 | 0.063 | 0.125 | 2 | 0.125 | 52.2 | 19.8 | 16800 |  |  |  | 
7 | CCO/N=C(\C(=O)N[C@@H]1C(=O)N2C(C(=O)[O-])=C(/C=C/C[n+]3ccc(-c4cc(/C([O-])=N/C#N)on4)cc3)CS[C@H]12)c1csc(N)n1.[Na+] | 59.8 | 308 | 0.29 | 0.78 | 0.06 | 0.5 | 0.25 | 0.25 | 0.063 | 0.125 | 0.5 | 0.125 | 51 | 22.6 | 14800 |  |  |  | 
